A short description of assay [1]: hit retest on RPL19A-GFP reporter strain – cell-based, S. cerevisiae, flow cytometry, cherry picks, mother/daughter gates, confirmation (AID 2270;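 active = GFP response below 50% of the DMSO control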). The note with it: 3 h, at 10 µM, stronger effect = lower value, 100 = same GFP as DMSO wells. (A flow cytometer gives signals particle by particle.)
A short description of assay [2]: yeast TOR pathway reporter LAP4-GFP change – cell-based, cherry picks, flow cytometry, mother/daughter gates, confirmation (AID 2271;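 active = GFP response above 150% of the DMSO control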;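 also: ratio of sample to DMSO plate mean so 100% equals DMSO level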). The following applies: S. cerevisiae LAP4-GFP strain, 3 h, at 10 µM, stronger effect = higher value, 100 means same as DMSO control. In outline:
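System – GFP-fusion yeast strain · Amount – 0.2 OD600 cells · Buffer or medium – SC growth medium · Dosing – single test-compound dose, 10 µM final · Schedule – 3 h treatment at 30 °C with rotation · Detection – GFP by flow cytometry · Read-out – per-gate (all, mother, daughter) GFP response vs DMSO · Benchmarks – positive rapamycin (400 ng/mL), negative DMSO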

Assay [3] in a line: TOR pathway reporter MEP2-GFP, retest of hits – S. cerevisiae, flow cytometry GFP, cherry picks, confirmation (AID 2272;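 active = GFP response above 150% of the DMSO control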;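 also: ratio of well signal to plate DMSO mean so 100% equals DMSO level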). The note with it: S. cerevisiae MEP2-GFP strain, 3 h, at 10 µM, stronger effect = higher value.
A short description of assay [4]: yeast AGP1-GFP fluorescence change, single-dose – cell-based, flow cytometry, S. cerevisiae, cherry picks, confirmation (AID 2273).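 Also: median GFP channel fluorescence over the whole cell population gate.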 The note with it: S. cerevisiae AGP1-GFP strain, 3 h, at 10 µM.
The nature of assay [5]: TOR pathway CIT2 reporter hit retest – S. cerevisiae, GFP fusion, cherry picks, mother/daughter gates, confirmation (AID 2274). The following applies: S. cerevisiae CIT2-GFP strain, flow cytometry, 3 h, at 10 µM, stronger effect = higher value.
Where [6] appears, read: measured here: daughter cell gate.
Setting [7] is: measured here: mother cell gate.
Setting [8] is: measured here: daughter cell gate response.
[9] abbreviates: measured here: mother cell gate response.

Each structure is given as a SMILES string. The source made the active and inactive calls.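 The calls were made as follows, unless noted: active = GFP response above 150% of the DMSO level; inconclusive = fewer than 70 events counted for a yeast strain; inactive = the rest.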

As for `O=C(c1ccc2c(c1)OCO2)N1CCN(c2ccc(F)cc2)CC1`, the GFP response vs DMSO in assay [1] was 103% (inactive); in assay [1] (setting [6]) it was 101%; in assay [1] (setting [7]), 102%; in assay [3] it was 102% (inactive). The GFP response relative to DMSO was 90.2% (inactive) in assay [2], 89.5% in assay [2] (setting [8]) and 91.1% in assay [2] (setting [9]). For the same compound, the GFP response, % of DMSO is 98.5% (inactive) in assay [4], 99.1% (inactive) in assay [5], 96.5% in assay [5] (setting [6]) and 99.8% in assay [5] (setting [7]).
On to `COc1ccccc1OCC(=O)Sc1ccc(C)cc1`, for which the GFP response vs DMSO in assay [1] was 95.3% (inactive); in assay [1] (setting [6]), 96.7%; in assay [1] (setting [7]), 92.3%; in assay [3], 120% (inactive). Further, the GFP response relative to DMSO in assay [2] is 113% (inactive); in assay [2] (setting [8]), 110%; in assay [2] (setting [9]), 113%. The GFP response, % of DMSO in assay [4] was 99.3% (inactive); in assay [5] it was 97.2% (inactive); in assay [5] (setting [6]), 99.3%; in assay [5] (setting [7]) it was 93.8%.
As to `COCCN(CCOC)S(=O)(=O)c1ccc(C(=O)Nc2nnc(C3CC3)o2)cc1`, the GFP response vs DMSO in assay [1] was 101% (inactive); in assay [1] (setting [6]), 99.8%; in assay [1] (setting [7]), 101%; in assay [3] it was 100% (inactive). Further, the results for the GFP response relative to DMSO in assay [2], in assay [2] (setting [8]) and in assay [2] (setting [9]) were 93.8% (inactive), 94.1% and 95.2%, respectively. For the same compound, the GFP response, % of DMSO in assay [4] is 101% (inactive); in assay [5], 106% (inactive); in assay [5] (setting [6]) it was 105%; in assay [5] (setting [7]), 106%.
On to `COc1ccc(C(=O)c2no[n+]([O-])c2C(=O)c2ccc(OC)cc2)cc1`, for which the GFP response vs DMSO is 90.1% (inactive) in assay [1], 83.3% in assay [1] (setting [6]), 86.6% in assay [1] (setting [7]) and 94.1% (inactive) in assay [3]. Also, the GFP response relative to DMSO in assay [2] is 149% (inactive); in assay [2] (setting [8]), 134%; in assay [2] (setting [9]), 153%. Besides, the GFP response, % of DMSO in assay [4] is 92.9% (inactive); in assay [5], 82.6% (inactive); in assay [5] (setting [6]), 77.1%; in assay [5] (setting [7]) it was 73.6%.
On to `Cc1cccn2c(=O)c(/C=C(\C#N)C(=O)NCc3ccco3)c(N3CCCC(C)C3)nc12` (configuration not stated), for which the GFP response vs DMSO in assay [1] is 99.8% (inactive); in assay [1] (setting [6]), 99.1%; in assay [1] (setting [7]) it was 99.5%; in assay [3], 98.8% (inactive). The GFP response relative to DMSO in assay [2] was 96.1% (inactive); in assay [2] (setting [8]), 96.6%; in assay [2] (setting [9]), 97.2%. The GFP response, % of DMSO in assay [4] was 101% (inactive); in assay [5], 99.7% (inactive); in assay [5] (setting [6]), 100%; in assay [5] (setting [7]) it was 99.7%.
As to `COc1ccc(-c2[nH]ncc2-c2ccc(Cl)cc2)c(O)c1`, the GFP response vs DMSO in assay [1] was 101% (inactive); in assay [1] (setting [6]) it was 97.8%; in assay [1] (setting [7]), 99.4%; in assay [3] it was 102% (inactive). The GFP response relative to DMSO in assay [2] is 103% (inactive); in assay [2] (setting [8]), 100%; in assay [2] (setting [9]), 105%. The GFP response, % of DMSO in assay [4] is 93.7% (inactive); in assay [5], 104% (inactive); in assay [5] (setting [6]), 101%; in assay [5] (setting [7]) it was 105%.
On to `COc1ccc(CCNC2=C(Cl)C(=O)N(CCc3ccc(OC)c(OC)c3)C2=O)cc1OC`, for which the GFP response vs DMSO in assay [1] is 99.1% (inactive); in assay [1] (setting [6]), 98.5%; in assay [1] (setting [7]), 99.3%; in assay [3], 108% (inactive). Further, the GFP response relative to DMSO was 100% (inactive) in assay [2], 99.3% in assay [2] (setting [8]) and 100% in assay [2] (setting [9]). Besides, the GFP response, % of DMSO in assay [4] is 101% (inactive); in assay [5], 95% (inactive); in assay [5] (setting [6]), 98.3%; in assay [5] (setting [7]), 93.3%.
Turning to `O=C(OCC(=O)N1CCN(C(=O)c2ccco2)CC1)c1cc(-c2ccc(Cl)c(Cl)c2Cl)nc2ccccc12`, the GFP response vs DMSO was 90.1% (inactive) in assay [1], 89.1% in assay [1] (setting [6]), 89% in assay [1] (setting [7]) and 117% (inactive) in assay [3]. Further, the GFP response relative to DMSO in assay [2] is 97.9% (inactive); in assay [2] (setting [8]), 99.2%; in assay [2] (setting [9]) it was 104%. In addition, the GFP response, % of DMSO in assay [4] was 116% (inactive); in assay [5], 115% (inactive); in assay [5] (setting [6]) it was 105%; in assay [5] (setting [7]), 107%.
For `C/C(=N\NC(=O)c1c(Br)c(C)nn1C)c1cccc(NC(=O)C2CCC2)c1`, the GFP response vs DMSO in assay [1] is 100% (inactive); in assay [1] (setting [6]) it was 101%; in assay [1] (setting [7]), 102%; in assay [3] it was 102% (inactive). Further, the GFP response relative to DMSO in assay [2] was 101% (inactive); in assay [2] (setting [8]), 97.9%; in assay [2] (setting [9]), 101%. Further, the GFP response, % of DMSO was 106% (inactive) in assay [4], 99.3% (inactive) in assay [5], 98.3% in assay [5] (setting [6]) and 99.1% in assay [5] (setting [7]).
As for `CCOc1ccccc1-c1noc(CCC(=O)Nc2cccnc2)n1`, the GFP response vs DMSO in assay [1] is 98.4% (inactive); in assay [1] (setting [6]), 99%; in assay [1] (setting [7]) it was 99.2%; in assay [3], 111% (inactive). Moreover, the GFP response relative to DMSO in assay [2] was 107% (inactive); in assay [2] (setting [8]), 105%; in assay [2] (setting [9]), 110%. Besides, the GFP response, % of DMSO in assay [4] was 106% (inactive); in assay [5], 110% (inactive); in assay [5] (setting [6]), 108%; in assay [5] (setting [7]), 112%.
Turning to `CCSc1nnc(NC(=O)c2nc(S(=O)(=O)Cc3ccc(F)cc3)ncc2Cl)s1`, the GFP response vs DMSO in assay [1] is 102% (inactive); in assay [1] (setting [6]), 99%; in assay [1] (setting [7]), 103%; in assay [3], 104% (inactive). For the same compound, the GFP response relative to DMSO is 103% (inactive) in assay [2], 108% in assay [2] (setting [8]) and 103% in assay [2] (setting [9]). Also, the GFP response, % of DMSO in assay [4] was 102% (inactive); in assay [5], 112% (inactive); in assay [5] (setting [6]), 110%; in assay [5] (setting [7]), 113%.
Regarding `COc1ccc(/C=C/C(=O)NC(=S)NNC(=O)c2cnccn2)cc1`, the GFP response vs DMSO was 105% (inactive) in assay [1], 91.1% in assay [1] (setting [6]), 79.2% in assay [1] (setting [7]) and 140% (inactive) in assay [3]. The values for the GFP response relative to DMSO in assay [2], in assay [2] (setting [8]) and in assay [2] (setting [9]) were 166% (active), 120% and 162%, respectively. In addition, the GFP response, % of DMSO in assay [4] was 78.5% (inactive); in assay [5] it was 115% (inactive); in assay [5] (setting [6]) it was 99.1%; in assay [5] (setting [7]) it was 106%.
For `COc1ccc2c(/C=C/c3cc[n+](C)cc3)c[nH]c2c1`, the GFP response vs DMSO in assay [1] was 102% (inactive); in assay [1] (setting [6]), 106%; in assay [1] (setting [7]), 101%; in assay [3], 199% (active). In addition, the figures for the GFP response relative to DMSO in assay [2], in assay [2] (setting [8]) and in assay [2] (setting [9]) were 144% (inactive), 152% and 143%, respectively. In addition, the GFP response, % of DMSO in assay [4] was 100% (inactive); in assay [5], 161% (active); in assay [5] (setting [6]), 169%; in assay [5] (setting [7]), 157%.
In the case of `Cc1ccc(S(=O)(=O)Cc2cc(F)c([N+](=O)[O-])cc2[N+](=O)[O-])cc1`, the GFP response vs DMSO in assay [1] was 74.2% (inactive); in assay [1] (setting [6]) it was 88.4%; in assay [1] (setting [7]), 62.6%; in assay [3] it was 127% (inactive). In addition, the GFP response relative to DMSO in assay [2] was 251% (active); in assay [2] (setting [8]) it was 146%; in assay [2] (setting [9]), 223%. Also, the GFP response, % of DMSO in assay [4] was 105% (inactive); in assay [5], 89.7% (inactive); in assay [5] (setting [6]), 84.1%; in assay [5] (setting [7]), 72.8%.
Turning to `O=C(Nc1cccc(Cl)c1N1CCCC1)c1ccc([N+](=O)[O-])o1`, the GFP response vs DMSO was 99.2% (inactive) in assay [1], 96.4% in assay [1] (setting [6]), 95.8% in assay [1] (setting [7]) and 100% (inactive) in assay [3]. Further, the values for the GFP response relative to DMSO in assay [2], in assay [2] (setting [8]) and in assay [2] (setting [9]) were 99.2% (inactive), 92.8% and 96.1%, respectively. Besides, the GFP response, % of DMSO in assay [4] is 97.6% (inactive); in assay [5] it was 99.7% (inactive); in assay [5] (setting [6]), 99.1%; in assay [5] (setting [7]), 91.4%.
With `Cc1ccc(S(=O)(=O)c2ncccc2[N+](=O)[O-])cc1`, the GFP response vs DMSO in assay [1] is 92.2% (inactive); in assay [1] (setting [6]), 93.2%; in assay [1] (setting [7]) it was 89.1%; in assay [3], 105% (inactive). The GFP response relative to DMSO in assay [2] is 129% (inactive); in assay [2] (setting [8]), 123%; in assay [2] (setting [9]), 131%. Further, the GFP response, % of DMSO was 109% (inactive) in assay [4], 94.4% (inactive) in assay [5], 97.4% in assay [5] (setting [6]) and 91.9% in assay [5] (setting [7]).
For the compound `Cc1cccc(CSc2cccc3cccnc23)c1`, the GFP response vs DMSO in assay [1] was 92.3% (inactive); in assay [1] (setting [6]), 91.3%; in assay [1] (setting [7]), 92.1%; in assay [3], 97.2% (inactive). Further, the GFP response relative to DMSO was 130% (inactive) in assay [2], 125% in assay [2] (setting [8]) and 132% in assay [2] (setting [9]). For the same compound, the GFP response, % of DMSO in assay [4] was 89.1% (inactive); in assay [5] it was 88.9% (inactive); in assay [5] (setting [6]) it was 90.5%; in assay [5] (setting [7]), 85.9%.

The values above are taken from PubChem BioAssay.
